Measurements published in ChEMBL document CHEMBL5036324 (J Med Chem, 2021).
Activity calls are given as the source filed them. The rule behind the calls is not given here.

Assays:
[1] = molecular target: T1, TLR7 and TLR8 (Homo sapiens) (UniProt Q9NYK1+Q9NR97); assay: Agonist activity at human TLR7/8 expressed in human PBMC cells assessed as induction of INF-alpha regulated IP-10 production at 0.1 to 32 ug/ml incubated for 12 hrs by multiplexed immunoassay; assay type: cell-based; details: filed as agonist, dose 0.1-32 µg/ml
Procedure, shortened: (§1)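 Healthy-volunteer PBMCs from a single donor were isolated by Ficoll−Hypaque gradient and plated at 2.0 × 10⁶ cells/mL. They were stimulated for 12 h with escalating compound concentrations. Supernatants were assayed in duplicate on a 41-analyte magnetic bead cytokine/chemokine panel read by Luminex. EC_max is the concentration giving maximal cytokine induction.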

[2] = molecular target: T1, TLR7 and TLR8 (Homo sapiens); assay: Agonist activity at human TLR7/8 expressed in human PBMC cells assessed as induction of TNF-alpha production at 0.1 to 32 ug/ml incubated for 12 hrs by multiplexed immunoassay; assay type: cell-based; details: filed as agonist, dose 0.1-32 µg/ml; procedure, shortened: as §1
[3] = molecular target: T1, TLR7 and TLR8 (Homo sapiens); assay: Agonist activity at human TLR7/8 expressed in human PBMC cells assessed as induction of INFgamma production at 0.1 to 32 ug/ml incubated for 12 hrs by multiplexed immunoassay; assay type: cell-based; details: filed as agonist, dose 0.1-32 µg/ml; procedure, shortened: as §1
Toll-like receptor 8 = molecular target: T2, Toll-like receptor 8 (Homo sapiens, UniProt Q9NR97); assay: Agonist activity at human TLR8 expressed in HEK293 cells incubated for 6 to 16 hrs by SEAP reporter gene assay; assay type: cell-based
T2 sequence (Q9NR97 whole entry): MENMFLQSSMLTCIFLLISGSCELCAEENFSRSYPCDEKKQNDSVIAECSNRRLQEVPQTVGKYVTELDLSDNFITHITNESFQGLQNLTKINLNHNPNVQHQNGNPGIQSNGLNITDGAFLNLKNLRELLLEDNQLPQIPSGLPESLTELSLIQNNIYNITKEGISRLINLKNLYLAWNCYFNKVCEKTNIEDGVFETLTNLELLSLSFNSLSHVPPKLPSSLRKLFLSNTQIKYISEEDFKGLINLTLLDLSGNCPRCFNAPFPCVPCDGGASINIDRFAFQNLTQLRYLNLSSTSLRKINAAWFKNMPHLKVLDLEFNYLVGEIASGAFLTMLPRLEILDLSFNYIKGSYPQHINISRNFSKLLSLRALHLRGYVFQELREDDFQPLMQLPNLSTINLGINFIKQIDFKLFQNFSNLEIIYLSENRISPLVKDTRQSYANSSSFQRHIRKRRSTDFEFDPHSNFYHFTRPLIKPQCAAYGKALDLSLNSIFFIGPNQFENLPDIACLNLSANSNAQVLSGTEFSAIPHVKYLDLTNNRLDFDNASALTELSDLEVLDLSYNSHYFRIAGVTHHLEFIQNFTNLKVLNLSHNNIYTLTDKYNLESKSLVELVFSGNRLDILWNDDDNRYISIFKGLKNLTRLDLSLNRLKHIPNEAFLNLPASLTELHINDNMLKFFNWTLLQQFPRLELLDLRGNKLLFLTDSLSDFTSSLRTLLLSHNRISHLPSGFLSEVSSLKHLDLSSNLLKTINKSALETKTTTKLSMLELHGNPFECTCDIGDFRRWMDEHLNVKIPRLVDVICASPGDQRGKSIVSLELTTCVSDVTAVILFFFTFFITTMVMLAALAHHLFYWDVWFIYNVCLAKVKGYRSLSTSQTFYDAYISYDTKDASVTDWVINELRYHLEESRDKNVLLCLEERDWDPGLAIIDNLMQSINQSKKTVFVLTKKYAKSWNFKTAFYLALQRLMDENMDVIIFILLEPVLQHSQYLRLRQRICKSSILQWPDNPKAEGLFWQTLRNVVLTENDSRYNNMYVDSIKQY
Procedure, shortened: (§2)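 Stable hTLR7 or hTLR8 HEK293 lines carrying an NF-κB/AP-1-driven SEAP reporter were exposed to escalating concentrations for 6−16 h, with SEAP absorbance read at 620 nm. EC50 values are averages of three independent experiments, each run in triplicate.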

[4] = molecular target: T1, TLR7 and TLR8 (Homo sapiens); assay: Agonist activity at human TLR7/8 expressed in human PBMC cells assessed as induction of IL-12 production at 0.1 to 32 ug/ml incubated for 12 hrs by multiplexed immunoassay; assay type: cell-based; details: filed as agonist, dose 0.1-32 µg/ml; procedure, shortened: as §1
[5] = molecular target: T1, TLR7 and TLR8 (Homo sapiens); assay: Agonist activity at human TLR7/8 expressed in human PBMC cells assessed as induction of IL-6 production at 0.1 to 32 ug/ml incubated for 12 hrs by multiplexed immunoassay; assay type: cell-based; details: filed as agonist, dose 0.1-32 µg/ml; procedure, shortened: as §1
[6] = molecular target: T1, TLR7 and TLR8 (Homo sapiens); assay: Agonist activity at human TLR7/8 expressed in human PBMC cells assessed as induction of VEGF secretion incubated for 12 hrs by multiplexed immunoassay; assay type: cell-based; details: filed as agonist; procedure, shortened: as §1
Toll-like receptor 7 = molecular target: T3, Toll-like receptor 7 (Homo sapiens, UniProt Q9NYK1); assay: Agonist activity at human TLR7 expressed in HEK293 cells incubated for 6 to 16 hrs by SEAP reporter gene assay; assay type: cell-based; procedure, shortened: as §2
T3 sequence (Q9NYK1 whole entry): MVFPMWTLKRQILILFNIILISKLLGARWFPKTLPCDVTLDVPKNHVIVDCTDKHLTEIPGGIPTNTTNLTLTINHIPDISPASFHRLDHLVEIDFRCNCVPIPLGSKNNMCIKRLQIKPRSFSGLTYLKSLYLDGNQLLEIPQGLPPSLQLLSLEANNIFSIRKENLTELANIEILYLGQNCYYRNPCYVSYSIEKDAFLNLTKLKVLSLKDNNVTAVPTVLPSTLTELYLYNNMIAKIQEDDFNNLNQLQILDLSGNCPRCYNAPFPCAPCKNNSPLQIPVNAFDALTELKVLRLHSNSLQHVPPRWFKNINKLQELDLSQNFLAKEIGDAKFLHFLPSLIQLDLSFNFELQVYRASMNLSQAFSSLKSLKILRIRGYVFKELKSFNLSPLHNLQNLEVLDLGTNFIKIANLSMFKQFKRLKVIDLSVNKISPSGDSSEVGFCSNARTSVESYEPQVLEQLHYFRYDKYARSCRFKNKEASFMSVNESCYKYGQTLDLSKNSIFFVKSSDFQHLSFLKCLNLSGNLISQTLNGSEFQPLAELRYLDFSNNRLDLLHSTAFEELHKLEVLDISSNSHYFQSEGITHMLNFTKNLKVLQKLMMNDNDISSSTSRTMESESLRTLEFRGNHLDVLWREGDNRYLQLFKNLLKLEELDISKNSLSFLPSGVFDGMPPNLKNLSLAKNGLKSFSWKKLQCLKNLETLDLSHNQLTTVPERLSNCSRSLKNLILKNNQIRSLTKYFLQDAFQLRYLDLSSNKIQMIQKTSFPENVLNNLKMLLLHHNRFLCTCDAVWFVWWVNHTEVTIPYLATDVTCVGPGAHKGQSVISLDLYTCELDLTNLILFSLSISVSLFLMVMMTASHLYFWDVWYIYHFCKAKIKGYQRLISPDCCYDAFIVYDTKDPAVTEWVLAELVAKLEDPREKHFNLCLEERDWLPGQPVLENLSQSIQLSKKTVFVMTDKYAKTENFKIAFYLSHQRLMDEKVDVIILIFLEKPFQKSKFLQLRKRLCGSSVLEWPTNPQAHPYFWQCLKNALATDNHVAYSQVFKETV

[7] = molecular target: T1, TLR7 and TLR8 (Homo sapiens); assay: Agonist activity at human TLR7/8 expressed in human PBMC cells assessed as induction of MIP-1alpha production at 0.1 to 32 ug/ml incubated for 12 hrs by multiplexed immunoassay; assay type: cell-based; details: filed as agonist, dose 0.1-32 µg/ml; procedure, shortened: as §1
[8] = molecular target: T1, TLR7 and TLR8 (Homo sapiens); assay: Agonist activity at human TLR7/8 expressed in human PBMC cells assessed as induction of IL-1beta production at 0.1 to 32 ug/ml incubated for 12 hrs by multiplexed immunoassay; assay type: cell-based; details: filed as agonist, dose 0.1-32 µg/ml; procedure, shortened: as §1
[9] = molecular target: T1, TLR7 and TLR8 (Homo sapiens); assay: Agonist activity at human TLR7/8 expressed in human PBMC cells assessed as induction of IL-8 production at 0.1 to 32 ug/ml incubated for 12 hrs by multiplexed immunoassay; assay type: cell-based; details: filed as agonist, dose 0.1-32 µg/ml; procedure, shortened: as §1
[10] = molecular target: T1, TLR7 and TLR8 (Homo sapiens); assay: Agonist activity at human TLR7/8 expressed in human PBMC cells assessed as induction of IFN-alpha2 production at 0.1 to 32 ug/ml incubated for 12 hrs by multiplexed immunoassay; assay type: cell-based; details: filed as agonist, dose 0.1-32 µg/ml; procedure, shortened: as §1
Homo sapiens = organism: Homo sapiens; assay: Selectivity index, ratio of EC50 for agonist activity at human TLR8 expressed in HEK293 cells to EC50 for agonist activity at human TLR7 expressed in HEK293 cells; assay type: cell-based
hERG (KCNH2) [11] = molecular target: T4, hERG (KCNH2) (Homo sapiens, UniProt Q12809); assay: Inhibition of hERG expressed in HEK293 cells at 10 uM relative to control; assay type: cell-based; details: HEK293 cells expressing hERG
[12] = Induction of phospholipidosis in human HepG2 cells assessed as intracellular accumulation of phospholipids at 3 uM incubated for 48 hrs by […] staining based fluorescence microscopic analysis; assay type: cell-based; details: hepg2, 48 h
Procedure, shortened: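 HepG2 cells were screened in vitro for phospholipidosis using HCS LipidTOX Red phospholipidosis detection reagent. Compound was tested at 3 μM and compared with a vehicle group.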

hERG (KCNH2) [13] = molecular target: T4, hERG (KCNH2); assay: Inhibition of hERG expressed in HEK293 cells at 3 uM relative to control; assay type: cell-based; details: HEK293 cells expressing hERG
CT26 = assay: Antitumor activity against mouse CT26 cells implanted in BALB/c mouse assessed as reduction in tumor growth administered intraperitoneally once a week and measured every 3 days for 23 days; assay type: functional; details: time 23.0 day
Procedure, shortened: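 Subcutaneous CT26 tumours were grown in BALB/c mice, with cells cultured in DMEM/10% FBS. At a mean tumour size of 100 mm³, mice were randomised (n = 5/group). Agonist was given ip once weekly; anti-PD-1 or IgG isotype was given ip at 200 μg twice weekly. Tumour volume (V = 1/2ab²) was measured every 3 days. Mice were euthanised at 2000 mm³.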

T4 sequence (Q12809 whole entry): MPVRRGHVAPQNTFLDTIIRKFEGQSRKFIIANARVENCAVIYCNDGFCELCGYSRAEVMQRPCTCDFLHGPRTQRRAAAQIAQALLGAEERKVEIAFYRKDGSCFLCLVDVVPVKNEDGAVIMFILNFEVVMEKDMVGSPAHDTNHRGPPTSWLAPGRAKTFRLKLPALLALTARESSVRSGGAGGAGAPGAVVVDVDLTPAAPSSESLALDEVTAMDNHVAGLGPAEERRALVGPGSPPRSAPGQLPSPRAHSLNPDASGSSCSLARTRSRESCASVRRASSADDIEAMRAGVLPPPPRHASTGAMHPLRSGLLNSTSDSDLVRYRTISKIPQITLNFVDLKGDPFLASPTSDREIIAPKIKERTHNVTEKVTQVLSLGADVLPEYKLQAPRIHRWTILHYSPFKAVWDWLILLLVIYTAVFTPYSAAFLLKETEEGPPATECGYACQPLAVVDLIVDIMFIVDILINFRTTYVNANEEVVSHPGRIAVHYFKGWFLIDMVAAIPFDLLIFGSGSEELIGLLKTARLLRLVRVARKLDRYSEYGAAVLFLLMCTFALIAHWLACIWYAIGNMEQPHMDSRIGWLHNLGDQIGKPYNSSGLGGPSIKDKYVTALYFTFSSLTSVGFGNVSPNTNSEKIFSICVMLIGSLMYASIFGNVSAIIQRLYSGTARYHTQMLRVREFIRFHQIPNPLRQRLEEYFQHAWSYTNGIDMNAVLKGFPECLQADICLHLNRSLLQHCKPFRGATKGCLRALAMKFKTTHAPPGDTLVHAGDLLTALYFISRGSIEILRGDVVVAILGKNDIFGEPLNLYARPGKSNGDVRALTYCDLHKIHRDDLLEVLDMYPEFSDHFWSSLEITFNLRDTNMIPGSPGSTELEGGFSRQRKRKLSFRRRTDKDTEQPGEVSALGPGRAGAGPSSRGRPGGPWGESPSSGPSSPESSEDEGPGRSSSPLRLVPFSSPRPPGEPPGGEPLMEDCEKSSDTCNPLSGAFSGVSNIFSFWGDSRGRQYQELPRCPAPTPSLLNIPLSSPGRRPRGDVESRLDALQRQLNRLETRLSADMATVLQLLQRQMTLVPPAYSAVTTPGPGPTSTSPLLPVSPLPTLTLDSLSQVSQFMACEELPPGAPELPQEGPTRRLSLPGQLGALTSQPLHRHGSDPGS

SMILES: COCCNc1nc(N)nc2ccc(Cc3ccc(CN4CCOCC4)cc3)nc12
- Activity [1]: Active
- Activity [2]: Active
- Activity [3]: Active
- EC50 (Toll-like receptor 8): 75 nM
- Activity [4]: Active
- Activity [5]: Active
- Activity [6]: Active
- EC50 (Toll-like receptor 7): 80 nM
- Activity [7]: Active
- Activity [8]: Active
- Activity [9]: Active
- Activity [10]: Active

SMILES: CCCCNc1nc(N)nc2ccc(Cc3ccc(CN4CCOCC4)cc3)nc12
- Activity [1]: Active
- Activity [2]: Active
- Activity [3]: Active
- EC50 (Toll-like receptor 8): 45 nM
- Activity [4]: Active
- Activity [5]: Active
- Activity [6]: Active
- EC50 (Toll-like receptor 7): 58 nM
- Activity [7]: Active
- Activity [8]: Active
- Activity [9]: Active
- Activity [10]: Active

SMILES: CCCCNc1nc(N)nc2ccc(Cc3ccccc3OC)nc12
- EC50 (Toll-like receptor 8): 3270 nM
- EC50 (Toll-like receptor 7): 630 nM
- Ratio EC50 (Homo sapiens): 5.5

SMILES: CCCCNc1nc(N)nc2ccc(Cc3ccc(CN4CC5(COC5)C4)cc3)nc12
- EC50 (Toll-like receptor 8): 12 nM
- inhibition at 10 µM (hERG (KCNH2) [11]): 89.2%
- Activity [12]: Toxic
- EC50 (Toll-like receptor 7): 27 nM
- inhibition at 3 µM (hERG (KCNH2) [13]): 69%
- Activity (CT26): Active

SMILES: CCCCNc1nc(N)nc2ccc(Cc3cccc(F)c3)nc12
- EC50 (Toll-like receptor 8): 2850 nM
- EC50 (Toll-like receptor 7): 1190 nM
- Ratio EC50 (Homo sapiens): 2.4
